Test results: ChEMBL document CHEMBL4145534, “Computer-aided insights into receptor-ligand interaction for novel 5-arylhydantoin derivatives as serotonin 5-HT7 receptor agents with antidepressant activity” (Eur J Med Chem, 2018)

Experiments:
Mus musculus = assay: Effect on spontaneous locomotor activity in Swiss albino mouse at 20 mg/kg, ip administered 60 mins prior to test and measured for 3 to 6 mins; assay type: ADME, organism-based; conditions: in vivo
How it was run: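 Male Swiss Albino mice given compound or vehicle (1% Tween 80, 10 ml/kg) i.p. 60 min before test. Each mouse placed alone in a cage for 30 min habituation. Ambulation (photobeam channel crossings) then recorded over a 3–6 min session. Means ± SEM.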

Homo sapiens = species on record: Homo sapiens; assay: Selectivity ratio of Ki for human D2L receptor expressed in HEK293 cell membranes to Ki for human 5HT7BR expressed in HEK293 cell membranes; assay type: cell-based
How it was run: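 Membranes from HEK293 cells stably expressing human 5-HT1A, 5-HT7b or D2L receptors. Buffers all 50 mM Tris HCl with 4 mM MgCl2 and 0.1% ascorbate. 5-HT1A: 0.1 mM EDTA, 10 µM pargyline, 2.5 nM [3H]-8-OH-DPAT, room temperature. 5-HT7b: 10 µM pargyline, 0.8 nM [3H]-5-CT, 37°C. D2L: EDTA, NaCl, KCl, CaCl2, 2.5 nM [3H]-raclopride, 37°C. Incubation 1 h; nonspecific binding 10 µM 5-HT (haloperidol for D2L). Seven concentrations (10^-10–10^-4 M) in triplicate; filtration; Ki by Cheng-Prusoff; at least two experiments.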

| SMILES | Activity (Mus musculus) | Ratio Ki (Homo sapiens) |
| --- | --- | --- |
| CC1(c2ccc(Br)cc2)NC(=O)N(CC(O)CN2CCN(c3ccccc3C#N)CC2)C1=O.Cl (racemic) | Non-Toxic | – |
| CC1(c2ccc(Cl)cc2)NC(=O)N(CC(O)CN2CCN(c3ccccc3C#N)CC2)C1=O.Cl (racemic) | – | 140 to 190 |
